Measured values as given in ChEMBL document CHEMBL1142707, “Bisaryloxime ethers as potent inhibitors of transthyretin amyloid fibril formation” (J Med Chem, 2005).

The compounds below were run against Transthyretin (Homo sapiens) (UniProt P02766) (assay: Percentage of WT-TTR (3.6 uM) amyloid fibril formation at pH 4.4 upon incubation with the compound (7.2 uM)).
How it was run: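 WT-TTR (7.2 µM, 0.4 mg/mL) in 10 mM phosphate pH 7.2, 100 mM KCl, 1 mM EDTA was preincubated 30 min at 37 °C with inhibitor added from a 1.44 mM DMSO stock. An equal volume of 200 mM acetate pH 4.2 brought the sample to pH 4.4 (3.6 µM TTR, 7.2 µM compound final). Left 72 h at 37 °C, vortexed, turbidity read at 350 and 400 or 500 nm. Run in duplicate or triplicate.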
For `O=C(O)c1ccccc1O/N=C/c1ccccc1`, the Formation was 91%.
Compound `O=C(O)c1cccc(O/N=C/c2cc(I)c(O)c(I)c2)c1` has a Formation of 0%.
`FC(F)(F)c1cccc(/C=N/Oc2ccccc2)c1` gave a Formation of 92%.
For `Oc1c(Br)cc(/C=N/Oc2ccccc2C(F)(F)F)cc1Br`, the Formation was 1%.
Work on `Fc1cc(F)cc(O/N=C/c2ccc(C(F)(F)F)cc2)c1` yielded a Formation of 77%.
`O=C(O)c1cccc(O/N=C/c2cccc(C(F)(F)F)c2)c1` gave a Formation of 27%.
`Fc1cc(F)cc(O/N=C/c2cc(Cl)cc(Cl)c2)c1` gave a Formation of 90%.
With `O=C(O)c1ccccc1/C=N/Oc1cc(F)cc(F)c1` the Formation was 84%.
`FC(F)(F)c1ccccc1O/N=C/c1ccccc1` gave a Formation of 56%.
`O=C(O)c1ccc(O/N=C/c2ccc(C(F)(F)F)cc2)cc1` was tested, and the Formation was 94%.
In the case of `O=C(O)c1ccccc1O/N=C/c1ccc(C(F)(F)F)cc1`, the Formation was 90%.
For `O=C(O)c1cccc(/C=N/Oc2cccc(C(=O)O)c2)c1`, the Formation was 15%.
`FC(F)(F)c1ccccc1O/N=C/c1c(Cl)cccc1Cl` showed a Formation of 15%.
`Clc1cc(Cl)cc(O/N=C/c2ccccc2)c1` was tested, and the Formation was 39%.
With `O=C(O)c1ccccc1O/N=C/c1cc(Br)c(O)c(Br)c1` the Formation was 0%.
With `O=C(O)c1ccc(/C=N/Oc2ccccc2C(=O)O)cc1` the Formation was 87%.
`O=C(O)c1cccc(O/N=C/c2ccccc2)c1` showed a Formation of 50%.
Work on `O=C(O)c1cccc(O/N=C/c2c(Cl)cccc2Cl)c1` yielded a Formation of 1%.
For `Oc1c(I)cc(/C=N/Oc2cccc(C(F)(F)F)c2)cc1I`, the Formation was 4%.
`O=C(O)c1cccc(/C=N/Oc2cccc(C(F)(F)F)c2)c1` was tested, and the Formation was 9%.
Work on `Oc1c(Br)cc(/C=N/Oc2cccc(C(F)(F)F)c2)cc1Br` yielded a Formation of 4%.
With `O=C(O)c1cccc(/C=N/Oc2ccccc2C(F)(F)F)c1` the Formation was 6%.
Compound `Clc1cc(Cl)cc(/C=N/Oc2ccccc2)c1` has a Formation of 56%.
With `O=C(O)c1ccccc1O/N=C/c1cc(I)c(O)c(I)c1` the Formation was 0%.
For `Clc1cccc(Cl)c1/C=N/Oc1ccccc1`, the Formation was 63%.
`Fc1cc(F)cc(/C=N/Oc2ccccc2)c1` gave a Formation of 95%.
Work on `Fc1cc(F)cc(/C=N/Oc2ccccc2C(F)(F)F)c1` yielded a Formation of 75%.
`O=C(O)c1ccc(/C=N/Oc2cccc(C(=O)O)c2)cc1` gave a Formation of 31%.
`FC(F)(F)c1ccc(/C=N/Oc2cc(Cl)cc(Cl)c2)cc1` showed a Formation of 68%.
`O=C(O)c1ccc(/C=N/Oc2cc(Cl)cc(Cl)c2)cc1` gave a Formation of 9%.
Work on `O=C(O)c1ccc(O/N=C/c2ccccc2C(F)(F)F)cc1` yielded a Formation of 0%.
For `Fc1cc(F)cc(O/N=C/c2ccccc2)c1`, the Formation was 87%.
For `O=C(O)c1ccc(O/N=C/c2ccccc2)cc1`, the Formation was 32%.
For `Oc1c(Br)cc(/C=N/Oc2ccccc2)cc1Br`, the Formation was 0%.
For `C(=N\Oc1ccccc1)/c1ccccc1`, the Formation was 96%.
Work on `O=C(O)c1cccc(O/N=C/c2ccccc2C(=O)O)c1` yielded a Formation of 94%.
`O=C(O)c1ccc(/C=N/Oc2ccccc2)cc1` gave a Formation of 77%.
Compound `Oc1c(I)cc(/C=N/Oc2ccccc2C(F)(F)F)cc1I` has a Formation of 1%.
`Fc1cc(F)cc(/C=N/Oc2cc(Cl)cc(Cl)c2)c1` was tested, and the Formation was 61%.
Work on `O=C(O)c1ccc(O/N=C/c2cc(F)cc(F)c2)cc1` yielded a Formation of 18%.
Compound `O=C(O)c1ccccc1/C=N/Oc1ccccc1C(F)(F)F` has a Formation of 75%.
`O=C(O)c1ccc(/C=N/Oc2ccc(C(=O)O)cc2)cc1` gave a Formation of 46%.
Compound `Fc1cc(F)cc(O/N=C/c2c(Cl)cccc2Cl)c1` has a Formation of 24%.
`Clc1cc(Cl)cc(/C=N/Oc2cc(Cl)cc(Cl)c2)c1` showed a Formation of 63%.
`O=C(O)c1ccccc1O/N=C/c1cc(F)cc(F)c1` showed a Formation of 78%.
Work on `Oc1c(Br)cc(/C=N/Oc2cc(F)cc(F)c2)cc1Br` yielded a Formation of 3%.
`FC(F)(F)c1ccccc1/C=N/Oc1ccccc1C(F)(F)F` gave a Formation of 83%.

Each compound was assayed against Transthyretin (Homo sapiens) (UniProt P02766) (assay: Percentage compound remaining at the conclusion of the acid-mediated fibril formation assay (72 h), assay conditions compound (7.2 uM), WT-TTR (3.6 uM, pH 4.4, 37C)).
How it was run: (§1)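 Compound at 7.2 µM was incubated in the dark with or without 3.6 µM WT-TTR under acid fibril conditions (pH 4.4, 37 °C, 72 h). Analytical RP-HPLC peak area of the compound at the end was compared with the area at the start. Measurement error stated as 4%.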
`O=C(O)c1cccc(O/N=C/c2cc(I)c(O)c(I)c2)c1` was tested, and the Activity was 77%.
Work on `Oc1c(Br)cc(/C=N/Oc2ccccc2C(F)(F)F)cc1Br` yielded an Activity of 98%.
`O=C(O)c1ccc(O/N=C/c2ccccc2C(F)(F)F)cc1` gave an Activity of 84%.
Compound `Oc1c(Br)cc(/C=N/Oc2ccccc2)cc1Br` has an Activity of 76%.
`Oc1c(I)cc(/C=N/Oc2ccccc2C(F)(F)F)cc1I` showed an Activity of 100%.

What follows are compounds tested against Transthyretin (Homo sapiens) (UniProt P02766) (assay: Percentage compound remaining at the conclusion of the acid-mediated fibril formation assay (72 h) in absence of TTR, assay conditions, compound (7.2 uM), pH 4.4, 37C).
How it was run: as §1
Compound `O=C(O)c1cccc(O/N=C/c2cc(I)c(O)c(I)c2)c1` has an Activity of 81%.
For `Oc1c(Br)cc(/C=N/Oc2ccccc2C(F)(F)F)cc1Br`, the Activity was 78%.
For `O=C(O)c1ccc(O/N=C/c2ccccc2C(F)(F)F)cc1`, the Activity was 79%.
With `Oc1c(Br)cc(/C=N/Oc2ccccc2)cc1Br` the Activity was 8%.
`Oc1c(I)cc(/C=N/Oc2ccccc2C(F)(F)F)cc1I` gave an Activity of 89%.

The compounds below were run against Transthyretin (Homo sapiens) (UniProt P02766) (assay: Binding stoichiometry to TTR in human blood plasma determined by antibody capture/HPLC method).
Assay type: cell-free
How it was run: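 Human blood plasma spiked to 10.8 µM test compound from a 2.16 mM DMSO stock and incubated 24 h at 37 °C. Plasma was precleared with plain Sepharose for 1 h at 4 °C, then split into three aliquots for anti-TTR antibody-resin capture (20 min, 4 °C) in 10 mM Tris pH 8.0, 140 mM NaCl. Resin washed, eluted with 100 mM triethylamine pH 11.5, eluate analysed by HPLC for compound:TTR stoichiometry.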
`O=C(O)c1cccc(O/N=C/c2cc(I)c(O)c(I)c2)c1` was tested, and the Binding stoichiometry was less than 0.5.
Compound `Oc1c(Br)cc(/C=N/Oc2ccccc2C(F)(F)F)cc1Br` has a Binding stoichiometry of 1.86.
With `O=C(O)c1ccccc1O/N=C/c1cc(Br)c(O)c(Br)c1` the Binding stoichiometry was less than 0.5.
`O=C(O)c1cccc(O/N=C/c2c(Cl)cccc2Cl)c1` gave a Binding stoichiometry of 0.71.
With `Oc1c(I)cc(/C=N/Oc2cccc(C(F)(F)F)c2)cc1I` the Binding stoichiometry was 1.02.
`O=C(O)c1cccc(/C=N/Oc2cccc(C(F)(F)F)c2)c1` showed a Binding stoichiometry of less than 0.5.
In the case of `Oc1c(Br)cc(/C=N/Oc2cccc(C(F)(F)F)c2)cc1Br`, the Binding stoichiometry was 1.17.
`O=C(O)c1cccc(/C=N/Oc2ccccc2C(F)(F)F)c1` showed a Binding stoichiometry of 1.07.
`O=C(O)c1ccccc1O/N=C/c1cc(I)c(O)c(I)c1` gave a Binding stoichiometry of less than 0.5.
`O=C(O)c1ccc(/C=N/Oc2cc(Cl)cc(Cl)c2)cc1` was tested, and the Binding stoichiometry was 0.78.
`O=C(O)c1ccc(O/N=C/c2ccccc2C(F)(F)F)cc1` showed a Binding stoichiometry of 1.31.
`Oc1c(Br)cc(/C=N/Oc2ccccc2)cc1Br` gave a Binding stoichiometry of 1.02.
In the case of `Oc1c(I)cc(/C=N/Oc2ccccc2C(F)(F)F)cc1I`, the Binding stoichiometry was 1.71.
For `Oc1c(Br)cc(/C=N/Oc2cc(F)cc(F)c2)cc1Br`, the Binding stoichiometry was 1.42.
